# Residues, ends and D or L forms follow the SMILES beside them.
# Key:
# [1] = Hemolytic activity against human RBC at 50 uM after 1 hr by Drabkin's assay relative to control; type: ADME, cell-based, Erythrocyte; settings: human red blood cells (erythrocytes), read-out: Activity
# [2] = Hemolytic activity against human RBC at 25 uM after 1 hr by Drabkin's assay relative to control; type: ADME, cell-based, Erythrocyte; settings: human red blood cells (erythrocytes), read-out: Activity
# [3] = Hemolytic activity against human RBC at 12.5 uM after 1 hr by Drabkin's assay relative to control; type: ADME, cell-based, Erythrocyte; settings: human red blood cells (erythrocytes), read-out: Activity
# [4] = Hemolytic activity against human RBC at 6.25 uM after 1 hr by Drabkin's assay relative to control; type: ADME, cell-based, Erythrocyte; settings: human red blood cells (erythrocytes), read-out: Activity
# [5] = Hemolytic activity against human RBC at 3.125 uM after 1 hr by Drabkin's assay relative to control; type: ADME, cell-based, Erythrocyte; settings: human red blood cells (erythrocytes), read-out: Activity
# [6] = Hemolytic activity against human RBC at 1.56 uM after 1 hr by Drabkin's assay relative to control; type: ADME, cell-based, Erythrocyte; settings: human red blood cells (erythrocytes), read-out: Activity
# [7] = Hemolytic activity against human RBC at 0.78 uM after 1 hr by Drabkin's assay relative to control; type: ADME, cell-based, Erythrocyte; settings: human red blood cells (erythrocytes), read-out: Activity
# [8] = Hemolytic activity against human RBC at 0.39 uM after 1 hr by Drabkin's assay relative to control; type: ADME, cell-based, Erythrocyte; settings: human red blood cells (erythrocytes), read-out: Activity
# [9] = Hemolytic activity against human RBC; type: ADME, cell-based, Erythrocyte; settings: human red blood cells (erythrocytes)
# Erythrocyte = assay: Hemolytic activity against human RBC after 1 hr by Drabkin's assay; type: ADME, cell-based
# Staphylococcus aureus [10] = assay: Growth inhibition of methicillin-resistant Staphylococcus aureus ATCC 43300 at 32 ug/ml after 18 hrs; type: functional; settings: ATCC 43300, 18 h, read-out: GI
# In short: (§1)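 Mid-log cultures in cation-adjusted Mueller Hinton broth were added at 5×10^5 CFU/mL to wells at a final compound concentration of 32 μg/mL. Plates stood at 37 °C for 18 h. Growth was read by OD600, and % inhibition was computed against media-only and untreated-bacteria controls.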
# Escherichia coli [11] = assay: Growth inhibition of Escherichia coli ATCC 25922 at 32 ug/ml after 18 hrs; type: functional; settings: ATCC 25922, 18 h, read-out: GI
# In short: (§2)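 Mid-log cultures were prepared as above and seeded at 5×10^5 CFU/mL with compound at a final 32 μg/mL, then held static at 37 °C for 18 h. Growth was read as OD600. Percent inhibition was calculated against media-only and bacteria-only controls on the same plate.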
# Klebsiella pneumoniae [12] = assay: Growth inhibition of multidrug-resistant Klebsiella pneumoniae ATCC 700603 at 32 ug/ml after 18 hrs; type: functional; settings: ATCC 700603, 18 h, read-out: GI; in short: as §1
# Pseudomonas aeruginosa = assay: Growth inhibition of Pseudomonas aeruginosa ATCC 27853 at 32 ug/ml after 18 hrs; type: functional; settings: ATCC 27853, 18 h, read-out: GI; in short: as §2
# Acinetobacter baumannii [13] = assay: Growth inhibition of Acinetobacter baumannii ATCC 19606 at 32 ug/ml after 18 hrs; type: functional; settings: ATCC 19606 = CIP 70.34 = JCM 6841, 18 h, read-out: GI; in short: as §2
# Escherichia coli [14] = assay: Antibacterial activity against Escherichia coli ATCC 25922 after 18 hrs by non-binding surface 96-well plate-based method; type: functional; settings: ATCC 25922, 18 h
# In short: (§3)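 Cultured in cation-adjusted Mueller Hinton broth at 37 °C for 12 h, diluted 40-fold and grown 1.5–3 h to mid-log. Seeded at 5×10^5 CFU/mL over a 12-point dose response in non-binding surface and polystyrene 96-well plates, duplicates (n=2). Incubated static at 37 °C for 18 h. MIC read from OD600 light scattering; colistin and vancomycin as standards.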
# Escherichia coli [15] = assay: Antibacterial activity against Escherichia coli ATCC 25922 after 18 hrs by polystyrene 96-well plate-based method; type: functional; settings: ATCC 25922, 18 h
# In short: (§4)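 Strains grown in cation-adjusted Mueller Hinton broth at 37 °C for 12 h, diluted 40-fold and regrown 1.5–3 h to mid-log. Inoculum was 5×10^5 CFU/mL in 12-point dose response, in non-binding surface or polystyrene plates, in duplicate. Plates stood at 37 °C for 18 h. MIC was read by OD600.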
# Klebsiella pneumoniae [16] = assay: Antibacterial activity against multidrug-resistant Klebsiella pneumoniae ATCC 700603 after 18 hrs by non-binding surface 96-well plate-based method; type: functional; settings: ATCC 700603, 18 h; in short: as §4
# Klebsiella pneumoniae [17] = assay: Antibacterial activity against multidrug-resistant Klebsiella pneumoniae ATCC 700603 after 18 hrs by polystyrene 96-well plate-based method; type: functional; settings: ATCC 700603, 18 h; in short: as §4
# Acinetobacter baumannii [18] = assay: Antibacterial activity against Acinetobacter baumannii ATCC 19606 after 18 hrs by non-binding surface 96-well plate-based method; type: functional; settings: ATCC 19606 = CIP 70.34 = JCM 6841, 18 h; in short: as §4
# Acinetobacter baumannii [19] = assay: Antibacterial activity against Acinetobacter baumannii ATCC 19606 after 18 hrs by polystyrene 96-well plate-based method; type: functional; settings: ATCC 19606 = CIP 70.34 = JCM 6841, 18 h; in short: as §3
# Staphylococcus aureus [20] = assay: Antibacterial activity against methicillin-resistant Staphylococcus aureus ATCC 43300 after 18 hrs by non-binding surface 96-well plate-based method; type: functional; settings: ATCC 43300, 18 h; in short: as §4
# Staphylococcus aureus [21] = assay: Antibacterial activity against methicillin-resistant Staphylococcus aureus ATCC 43300 after 18 hrs by polystyrene 96-well plate-based method; type: functional; settings: ATCC 43300, 18 h; in short: as §4
# Cryptococcus neoformans = assay: Growth inhibition of Cryptococcus neoformans H99 ATCC 208821 at 32 ug/ml after 24 hrs by resazurin dye-based microspectrophotometric assay; type: functional; settings: var. grubii H99 ATCC 208821, 24 h, read-out: GI
# In short: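 Yeasts were grown 3 days on YPD agar at 30 °C, suspended from five colonies and diluted in YNB broth to a final 2.5×10^3 CFU/mL. Compound at a final 32 μg/mL; incubated 24 h at 35 °C without shaking. C. albicans was read at OD530. C. neoformans was read as OD600–570 after resazurin (0.001% final) and a further 2 h at 35 °C. Fluconazole was the standard.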
# Lipid bilayer = assay: Induction of pore formation in POPC vesicles at 20 uM after 3 hrs by carboxyfluorescein dye leakage assay; settings: in the assay text read “after 3 mins” for “after 3 hrs”
# In short: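 POPC or DOPC liposomes were hydrated in 10 mM HEPES, 100 mM KCl, pH 7.4, containing 50 mM carboxyfluorescein. Size was checked by dynamic light scattering, and vesicles were used at 2.2×10^10 per mL. Peptide at 20 μM was equilibrated with vesicles for 3 min, and dye leakage was measured.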
# Candida albicans = assay: Growth inhibition of Candida albicans ATCC 90028 at 32 ug/ml after 24 hrs by OD530 light-scattering microspectrophotometric method; settings: ATCC 90028, 24 h, read-out: GI
compound,measurement,setting,value
CC(C)C[C@@H](NC(=O)[C@H](C)NC(=O)CNC(=O)[C@@H](NC=O)C(C)C)C(=O)N[C@@H](C)C(=O)N[C@@H](C(=O)N[C@H](C(=O)N[C@@H](C(=O)N[C@@H](Cc1c[nH]c2ccccc12)C(=O)N[C@H](CC(C)C)C(=O)N[C@@H](Cc1c[nH]c2ccccc12)C(=O)N[C@H](CC(C)C)C(=O)N[C@@H](Cc1c[nH]c2ccccc12)C(=O)N[C@H](CC(C)C)C(=O)N[C@@H](Cc1c[nH]c2ccccc12)C(=O)NCCO)C(C)C)C(C)C)C(C)C (HELM PEPTIDE1{[O=C[*:2]].V.G.A.[dL].A.[dV].V.[dV].W.[dL].W.[dL].W.[dL].W.[OCCN[*:1]]}$$$$V2.0),"hemolysis at 1 h, 50 µM",[1],48.5%
same,"hemolysis at 1 h, 25 µM",[2],52.8%
same,"hemolysis at 1 h, 12.5 µM",[3],66.1%
same,"hemolysis at 1 h, 6.25 µM",[4],87.2%
same,"hemolysis at 1 h, 3.125 µM",[5],84.7%
same,"hemolysis at 1 h, 1.56 µM",[6],74.8%
same,"hemolysis at 1 h, 0.78 µM",[7],59.4%
same,"hemolysis at 1 h, 0.39 µM",[8],5.43%
same,HC50,[9],5 µM
same,Activity,Erythrocyte,Dose-dependent effect
same,inhibition of growth at 32 µg/mL,Staphylococcus aureus [10],24.9%
same,inhibition of growth at 32 µg/mL,Escherichia coli [11],11.1%
same,inhibition of growth at 32 µg/mL,Klebsiella pneumoniae [12],11.2%
same,inhibition of growth at 32 µg/mL,Pseudomonas aeruginosa,-6.36%
same,inhibition of growth at 32 µg/mL,Acinetobacter baumannii [13],6.51%
same,MIC,Escherichia coli [14],> 50 µg/mL
same,MIC,Escherichia coli [15],> 50 µg/mL
same,MIC,Klebsiella pneumoniae [16],> 50 µg/mL
same,MIC,Klebsiella pneumoniae [17],> 50 µg/mL
same,MIC,Acinetobacter baumannii [18],> 50 µg/mL
same,MIC,Acinetobacter baumannii [19],> 50 µg/mL
same,MIC,Staphylococcus aureus [20],> 50 µg/mL
same,MIC,Staphylococcus aureus [21],25 to 50 µg/mL
same,inhibition of growth at 32 µg/mL,Cryptococcus neoformans,-0.81%
same,Activity,Lipid bilayer,100%
same,inhibition of growth at 32 µg/mL,Candida albicans,8.67%
